Measured values pooled from the literature.
Lines come from different studies, so protocols differ.
cah: cah (Neisseria gonorrhoeae, UniProt Q50940)
HDAC4: Histone deacetylase 4 (HDAC4, Homo sapiens, UniProt P56524)
SPHK2: Sphingosine kinase 2 (SPHK2, Homo sapiens, UniProt Q9NRA0)
PI4KB: Phosphatidylinositol 4-kinase beta (PI4KB, Homo sapiens, UniProt Q9UBF8)
CA4: Carbonic anhydrase 4 (CA4, Homo sapiens, UniProt P22748)
Grm7: Metabotropic glutamate receptor 7 (Grm7, Rattus norvegicus, UniProt P35400)

SMILES	target	assay	system	conditions	measurement	value
Nc1nnc(S(N)(=O)=O)s1	cah	enzyme activity, inhibitor	–	–	Ki	73.2 nM
CCCN(CCCCOCCOCCOCCOCCOCC(=O)N[C@@H](C(=O)N1C[C@@H](O)C[C@@H]1C(=O)NCc1ccc(-c2scnc2C)cc1)C(C)(C)C)C[C@@H](C)NC(=O)c1ccc(-c2noc(C(F)(F)F)n2)cc1	HDAC4	protein level, degrader	–	–	DC50	> 10000 nM
N=C(N)N1CCC[C@H]1c1nc(-c2ccc(CCc3ccc(C(F)(F)F)cc3)c(C(F)(F)F)c2)no1	SPHK2	enzyme activity, inhibitor	–	–	Ki	165 nM
CC[C@H](NC(=O)[C@H](CS(=O)(=O)CC1CC1)N[C@@H](c1ccc(F)cc1)C(F)(F)F)C(=O)C(=O)NC1CC1	Procathepsin L (CTSL, Homo sapiens, UniProt P07711)	enzyme activity, inhibitor, fluorescence	–	with preincubation	Ki	0.25 nM
FC(F)(F)c1ccc([C+](c2c[nH]c3ccccc23)c2c[nH]c3ccccc23)cc1	Nuclear receptor subfamily 4immunitygroup A member 1 (NR4A1, Homo sapiens, UniProt P22736)	binding, SPR	–	–	Kd	170 nM
CN(C)C1CCN(C(=O)c2ccc(NC(=O)Nc3ccc(-c4nc(N5CCOCC5)nc(N5CCOCC5)n4)cc3)cc2)CC1	PI4KB	binding, competition with immobilised ligand	–	–	Kd	> 30000 nM
Nc1nc(-c2ccc(Cl)c(S(N)(=O)=O)c2)cs1	CA4	thermal stability, DSF	–	pH 7	Kd	200 nM
C=CC(=O)N1CCC(C(=O)N(C)CC(=O)N2CCN(c3nc(-c4cnc(N)nc4C(F)F)nc(N4CCOCC4)n3)CC2)CC1	PI4KB	binding, competition with immobilised ligand	–	–	Kd	> 30000 nM
NS(=O)(=O)c1ccc(C(=O)CSCc2ccccc2)cc1	CA4	thermal stability, DSF	–	pH 7	Kd	16 nM
COC(=O)c1ccc(-n2c(C)cc(C(=O)CSc3ccc(NC(C)=O)cc3)c2C)cc1	Grm7	calcium signal, positive allosteric modulator	–	–	EC50	1580 nM
CCOC(=O)[C@](CC)(CCCS(=O)(=O)CCOCCOCCNC(=O)OC(C)(C)C)NC(=O)c1ccc(C2CC2)c(Cc2ccc(F)cc2)n1	Cannabinoid receptor 2 (Cnr2, Mus musculus, UniProt P47936)	ligand displacement, radioligand	–	cell membranes	Ki	100 nM
NS(=O)(=O)c1nnc(NC(=O)C2CCCC2)s1	cah	enzyme activity, inhibitor	–	–	Ki	14.1 nM
Cc1nc(NC(=O)N2CCC[C@H]2C(N)=O)sc1-c1ccnc(C(C)(C)C(F)(F)F)c1	PI4KB	binding, competition with immobilised ligand	–	–	Kd	82 nM
CCCN(CCCCOCCOCCOCC(=O)N[C@H](C(=O)N1C[C@H](O)C[C@H]1C(=O)NCc1ccc(-c2scnc2C)cc1)C(C)(C)C)C[C@@H](C)NC(=O)c1ccc(-c2noc(C(F)(F)F)n2)cc1	HDAC4	protein level, degrader	–	–	DC50	3 nM
NS(=O)(=O)c1nnc(NC(=O)CC2CCC2)s1	cah	enzyme activity, inhibitor	–	–	Ki	5.8 nM
COc1cc(C2Oc3cc([C@H]4Oc5cc(O)cc(O)c5C(=O)[C@@H]4O)ccc3OC2CO)ccc1O (some centres unmarked)	Cytochrome P450 2B1 (Cyp2b1, Rattus norvegicus, UniProt P00176)	enzyme activity, inhibitor	rat, liver microsomes	1 h	Ki	58400 nM
CCCN1CCN(c2ccc(-c3cncc(Cl)c3N3CCC4(CCNC4=O)CC3)cc2)CC1	Oxidized purine nucleoside triphosphate hydrolase (NUDT1, Homo sapiens, UniProt P36639)	cell-free assay	–	lysate	Kd	2330 nM
Nc1ncnc2c1ncn2[C@@H]1O[C@H](COP(=O)(O)OP(=O)(O)OP(=O)(O)O)[C@@H](O)[C@H]1O	P2X purinoceptor 1 (P2RX1, Homo sapiens, UniProt P51575)	ion current, agonist, two-electrode voltage clamp	–	oocytes	EC50	~900 nM
CCCc1ccc(CCc2ccc(-c3noc([C@@H]4CCCN4C(=N)N)n3)cc2C(F)(F)F)cc1	SPHK2	enzyme activity, inhibitor	–	–	Ki	132 nM
Cc1cnc(-c2ccc(-c3ccc(NC(=O)Nc4c(F)cc(F)cc4F)cc3F)c3c2C(=O)NC3)[nH]1	Tyrosine-protein kinase Blk (BLK, Homo sapiens, UniProt P51451)	binding, competition with immobilised ligand	–	–	Kd	2.2 nM
N[C@@H](CCC(=O)O)C(=O)O	Grm7	ion flux, agonist	–	–	EC50	260000 nM
NS(=O)(=O)c1nnc(NC(=O)C2CC2)s1	cah	enzyme activity, inhibitor	–	–	Ki	15.2 nM
Cc1ccc(C(=O)Nc2ccc(Oc3cc4cnn(C)c4cc3-c3cn[nH]c3)c(F)c2)c(=O)n1-c1ccc(F)cc1	Platelet-derived growth factor receptor alpha (PDGFRA, Homo sapiens, UniProt P16234)	binding, competition with immobilised ligand	–	–	Kd	620 nM
